Assay results published in ChEMBL document CHEMBL3232995, “Synthesis and evaluation of effective photoaffinity probe molecule of furospinosulin-1, a hypoxia-selective growth inhibitor” (Bioorg Med Chem, 2014).
The source made the active and inactive calls. The calls are words filed in the database; no cut-off is given here.

What was measured:
DU-145 [1] = experiment: Antiproliferative activity against human DU145 cells under hypoxia condition assessed as growth inhibition at 10 to 100 uM after 24 hrs by MTT assay; type: functional, cell-based
Summary of the method: (§1)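 DU145 human prostate cancer cells kept in RPMI 1640 with 10% heat-inactivated FBS and kanamycin (50 µg/ml), 5% CO2, 37 °C. Seeded at 1 × 10⁴ cells/well. Held 4 h normoxic, then 12 h under 1% O2/5% CO2/94% N2 to induce hypoxia genes. Compound then added and plates kept a further 24 h hypoxic. Read-out by MTT, with inhibition as percent of parallel negative controls.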

DU-145 [2] = experiment: Antiproliferative activity against human DU145 cells under normoxia condition assessed as growth inhibition at 10 to 100 uM after 24 hrs by MTT assay; type: functional, cell-based
Summary of the method: (§2)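 DU145 cells were grown in RPMI 1640 with heat-inactivated 10% FBS and kanamycin (50 µg/ml) under humidified 5% CO2 at 37 °C and seeded at 1 × 10⁴ cells/well. Growth under normoxic conditions was measured by colorimetric MTT assay. Inhibition was taken relative to parallel negative controls.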

DU-145 [3] = experiment: Antiproliferative activity against human DU145 cells under hypoxia condition assessed as growth inhibition at 3 to 30 uM after 24 hrs by MTT assay; type: functional, cell-based; summary of the method: as §1
DU-145 [4] = experiment: Inhibition of transcription factor complex formation in hypoxia-induced human DU145 cells assessed as reduction in nuclear proteins and Sp1 oligonucleotide probe complex at 100 to 300 uM by EMSA; type: functional, cell-based
Summary of the method: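 Nuclear extracts were made from DU145 cells under normoxia or hypoxia. They were pre-incubated on ice for 20 min with compound (100 or 300 µM) in binding buffer: 10 mM Tris-HCl pH 7.5, 50 mM KCl, 5 mM MgCl2, 1 mM DTT, 1% glycerol, BSA, poly(dI-dC). Then 5'-biotinylated Sp1 oligonucleotide (4 fmol per 20 µL) was added for 15 min at room temperature. Complexes were resolved on 5% native PAGE in 0.5× TBE, blotted, and detected by streptavidin-HRP/ECL.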

CCRF S-180 [5] = experiment: Antitumor activity against mouse S180 cells allografted in ddY mouse assessed as tumor growth at 25 mg/kg, po administered once every 2 days for 2 weeks relative to control; conditions: CCRF S-180, po
DU-145 [6] = experiment: Antiproliferative activity against normoxia-induced human DU145 cells assessed as growth inhibition after 24 hrs by MTT assay; type: functional, cell-based; summary of the method: as §2
Mus musculus [7] = experiment: Toxicity in mouse S180 cells allografted in ddY mouse assessed as diarrhea at 5 to 25 mg/kg, po administered once every 2 days for 2 weeks relative to control; type: organism-based, CCRF S-180; parameters: dose 5-25 mg/kg, route oral; conditions: in vivo
Summary of the method: (§3)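 Female ddY mice, 6 weeks old, received S180 sarcoma cells (1 × 10⁶ cells/body) subcutaneously in the right ventral flank. Dosing began one week after implantation: oral suspension in 1% CMC-Na, every other day for 2 weeks (7 doses). Tumors were excised and weighed to give the inhibition ratio against control. Four mice per group. Weight loss and diarrhea were watched throughout.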

Mus musculus [8] = experiment: Toxicity in mouse S180 cells allografted in ddY mouse assessed as weight loss at 5 to 25 mg/kg, po administered once every 2 days for 2 weeks relative to control; type: organism-based, CCRF S-180; parameters: dose 5-25 mg/kg, route oral; conditions: in vivo; summary of the method: as §3
DU-145 [9] = experiment: Antiproliferative activity against human DU145 cells under hypoxia condition assessed as growth inhibition after 24 hrs by MTT assay; type: functional, cell-based; summary of the method: as §1
CCRF S-180 [10] = experiment: Antitumor activity against mouse S180 cells allografted in ddY mouse assessed as tumor growth at 5 mg/kg, po administered once every 2 days for 2 weeks relative to control; conditions: CCRF S-180, po
CCRF S-180 [11] = experiment: Antitumor activity against mouse S180 cells allografted in ddY mouse assessed as tumor growth at 10 mg/kg, po administered once every 2 days for 2 weeks relative to control; conditions: CCRF S-180, po

C#CC/C(C)=C/CC/C(C)=C/CC/C(C)=C/CC/C(C)=C/CCc1ccoc1
growth inhibition (GI) (DU-145 [1]): Active | growth inhibition (GI) (DU-145 [2]): Active

C/C(=C\CC/C(C)=C/CCc1ccoc1)CC/C=C(\C)CC/C=C(\C)CCc1cn(CCCNC(=O)CSC[C@H](NC(=O)c2ccc(C(=O)c3ccccc3)cc2)C(=O)NCCOCCOCCOCCn2cc(CNC(=O)CCCC[C@@H]3SC[C@@H]4NC(=O)N[C@@H]43)nn2)nn1
growth inhibition (GI) (DU-145 [3]): inactive | Activity (DU-145 [4]): inactive

C/C(=C\CC/C(C)=C/CCc1ccoc1)CC/C=C(\C)CC/C=C(\C)CCc1cn(CCOCCOCCOCCNC(=O)CSC[C@H](NC(=O)c2ccc(C(=O)c3ccccc3)cc2)C(=O)NCCOCCOCCOCCn2cc(CNC(=O)CCCC[C@@H]3SC[C@@H]4NC(=O)N[C@@H]43)nn2)nn1
growth inhibition (GI) (DU-145 [3]): Active | Activity (DU-145 [4]): Active

CC(C)=CCC/C(C)=C/CC/C(C)=C/CC/C(C)=C/CCc1ccoc1
growth inhibition (GI) (DU-145 [1]): Active | growth inhibition (GI) (DU-145 [2]): Active

C#CCC/C(C)=C/CC/C(C)=C/CC/C(C)=C/CC/C(C)=C/CCc1ccoc1
level, % of control at 25 mg/kg (CCRF S-180 [5]): 11% | growth inhibition (GI) (DU-145 [6]): Dose-dependent effect | Activity (Mus musculus [7]): Non-toxic | growth inhibition (GI) (DU-145 [1]): Active | Activity (Mus musculus [8]): Non-toxic | growth inhibition (GI) (DU-145 [2]): Active | growth inhibition (GI) (DU-145 [9]): Dose-dependent effect | level, % of control at 5 mg/kg (CCRF S-180 [10]): 45% | level, % of control at 10 mg/kg (CCRF S-180 [11]): 26%

CC(=O)OC/C(C)=C/CC/C(C)=C/CC/C(C)=C/CC/C(C)=C/CCc1ccoc1
growth inhibition (GI) (DU-145 [1]): Active | growth inhibition (GI) (DU-145 [2]): Active

C/C(=C\CC/C(C)=C/CC/C(C)=C/CC/C(C)=C/CCc1ccoc1)CO
growth inhibition (GI) (DU-145 [1]): Active | growth inhibition (GI) (DU-145 [2]): Active

C/C(=C\CC/C(C)=C/CCc1ccoc1)CC/C=C(\C)CC/C=C(\C)CCc1cn(CCCCCNC(=O)CSC[C@H](NC(=O)c2ccc(C(=O)c3ccccc3)cc2)C(=O)NCCOCCOCCOCCn2cc(CNC(=O)CCCC[C@@H]3SC[C@@H]4NC(=O)N[C@@H]43)nn2)nn1
growth inhibition (GI) (DU-145 [3]): inactive | Activity (DU-145 [4]): inactive

C#CCOC/C(C)=C/CC/C(C)=C/CC/C(C)=C/CC/C(C)=C/CCc1ccoc1
growth inhibition (GI) (DU-145 [1]): Active | growth inhibition (GI) (DU-145 [2]): Active

C/C(=C\CC/C(C)=C/CCc1ccoc1)CC/C=C(\C)CC/C=C(\C)CCc1cn(CCOCCOCCNC(=O)CSC[C@H](NC(=O)c2ccc(C(=O)c3ccccc3)cc2)C(=O)NCCOCCOCCOCCn2cc(CNC(=O)CCCC[C@@H]3SC[C@@H]4NC(=O)N[C@@H]43)nn2)nn1
growth inhibition (GI) (DU-145 [3]): Active | Activity (DU-145 [4]): Active

CC#CCC/C(C)=C/CC/C(C)=C/CC/C(C)=C/CC/C(C)=C/CCc1ccoc1
growth inhibition (GI) (DU-145 [1]): Active | growth inhibition (GI) (DU-145 [2]): Active
